Experimental data of several laboratories.
Each line is one published result; the experiments were not run side by side.
AVPR2: Vasopressin V2 receptor (AVPR2, Homo sapiens, UniProt P30518)
HTR1E: 5-hydroxytryptamine receptor 1E (HTR1E, Homo sapiens, UniProt P28566)
APC: Adenomatous polyposis coli protein (APC, Homo sapiens, UniProt P25054)
Palmitoyl-protein thioesterase 1: Palmitoyl-protein thioesterase 1 (Homo sapiens, UniProt P50897)
CSNK1A1/CRBN: Cereblon/Casein kinase I alpha (CSNK1A1/CRBN, Homo sapiens, UniProt P48729+Q96SW2)

CC1=NN(/C(=N/c2nnc(C)s2)Nc2ccc(C)c(C)c2)C(c2cc(F)c(F)c(F)c2F)S1 (stereo not drawn)
EC50 (AVPR2; cAMP, positive allosteric modulator): > 50 µM

O=C1c2ccccc2S(=O)(=O)N1CCCCN1CCN(c2ncccn2)CC1
EC50 (HTR1E; G protein activation, agonist, BRET): 0.628 µM

CSc1cccc(C(=O)N[C@@H](CCC(=O)O)C(=O)N[C@@H](Cc2ccc3ccccc3c2)C(=O)N[C@@H](CC(C)C)C(=O)NC2CC2c2ccccc2)c1 (stereo partly drawn)
IC50 (APC; ligand displacement, FP): 52.5 µM

CCN(CC)Cc1cc(Nc2ccnc3cc(Cl)ccc23)ccc1O
Kd (Palmitoyl-protein thioesterase 1; binding, MST): 0.076 µM

Cc1ccc(N/C(=N\c2nnc(C(C)(C)C)s2)N2N=C(C(C)(C)C)SC2c2cc(F)c(F)c(F)c2)cc1C (stereo not drawn)
EC50 (AVPR2; cAMP, positive allosteric modulator): > 50 µM

COc1cccc(C(=O)N[C@@H](CCC(=O)O)C(=O)N[C@@H](Cc2ccc3ccccc3c2)C(=O)N[C@@H](CC(C)C)C(=O)NC2CC2c2ccccc2)c1 (stereo partly drawn)
IC50 (APC; ligand displacement, FP): 38.9 µM

CCCN1C[C@H](CSC)C[C@@H]2c3cccc4[nH]cc(c34)C[C@H]21
EC50 (HTR1E; G protein activation, agonist, BRET): 1.9 µM

Cc1ccc(CNc2cccc3c2CN(C)N(C2CCC(=O)NC2=O)C3=O)cc1 (stereo not drawn)
DC50 (CSNK1A1/CRBN; protein level, degrader, luciferase): 0.97 µM

CC(C)C[C@H](NC(=O)[C@H](Cc1ccc2ccccc2c1)NC(=O)[C@H](CCC(=O)O)NC(=O)c1ccnc(F)c1)C(=O)NC1CC1c1ccccc1 (stereo partly drawn)
IC50 (APC; ligand displacement, FP): 42.7 µM

CC1=NN(/C(=N\c2ccc(Br)cc2)Nc2nnc(C)s2)C(c2ccc(C)cc2)S1 (stereo not drawn)
EC50 (AVPR2; cAMP, positive allosteric modulator): 17.6 µM

CN1CCc2cc(Cl)c(O)cc2[C@@H](c2ccccc2)C1
EC50 (HTR1E; G protein activation, agonist, BRET): 3.9 µM

CC1=NN(/C(=N/c2nnc(C)s2)Nc2ccc(C)c(C)c2)C(c2cc(F)c(F)c(F)c2)S1 (stereo not drawn)
EC50 (AVPR2; cAMP, positive allosteric modulator): > 50 µM

O=C(CCCCCN1CCN(c2ccccc2-c2ccccc2)CC1)NC1CCCc2ccccc21 (stereo not drawn)
EC50 (HTR1E; G protein activation, agonist, BRET): 1.75 µM

C=C[C@H]1C[N@@]2CC[C@H]1C[C@H]2[C@H](O)c1ccnc2ccc(OC)cc12
Kd (Palmitoyl-protein thioesterase 1; binding, MST): 0.256 µM

CC1=NN(/C(=N/c2nnc(C)s2)Nc2ccc(C)c(C)c2)C(c2ccc(F)c(F)c2)S1 (stereo not drawn)
EC50 (AVPR2; cAMP, positive allosteric modulator): > 50 µM

N#C[C@@]12C[C@@H]1[C@@H](n1cnc3c(N[C@@H](C4CCC4)C4CC4)nc(I)nc31)[C@H](O)[C@@H]2O
Ki (Adenosine receptor A3 (ADORA3, Homo sapiens, UniProt P0DMS8); ligand displacement, radioligand): > 1 µM

CN1CCC(=C2c3ccccc3C=Cc3ccccc32)CC1
EC50 (HTR1E; G protein activation, agonist, BRET): 2.04 µM

CC1=NN(/C(=N\c2ccccc2C)Nc2nnc(C)s2)C(c2ccc(C)cc2)S1 (stereo not drawn)
EC50 (AVPR2; cAMP, positive allosteric modulator): 20.8 µM

CSc1nccc(C(=O)N[C@@H](CCC(=O)O)C(=O)N[C@@H](Cc2ccc3ccccc3c2)C(=O)N[C@@H](CC(C)C)C(=O)NC2CC2c2ccccc2)n1 (stereo partly drawn)
Kd (APC; binding, SPR): 0.62 µM

CC(C)=CCNc1ncnc2c1ncn2[C@@H]1O[C@H](CO)[C@@H](O)[C@H]1O
EC50 (Adenosine receptor A3 (ADORA3, Homo sapiens, UniProt P0DMS8, I253Q); G protein activation, agonist): 0.08 µM

CC1=NN(/C(=N/c2nnc(C)s2)Nc2ccc(C)c(C)c2)C(c2ccc(C(F)(F)F)cc2)S1 (stereo not drawn)
EC50 (AVPR2; cAMP, positive allosteric modulator): > 50 µM

CC(C)C[C@H](NC(=O)[C@H](Cc1ccccc1)NC(=O)[C@H](CCC(=O)O)NC(=O)c1ccncn1)C(=O)NC1CC1c1ccccc1 (stereo partly drawn)
Kd (APC; binding, SPR): 67 µM

CN1Cc2c(N)cccc2C(=O)N1C1CCC(=O)NC1=O (stereo not drawn)
DC50 (CSNK1A1/CRBN; protein level, degrader, luciferase): > 10 µM

C#Cc1cccc(C(=O)N[C@@H](CCC(=O)O)C(=O)N[C@@H](Cc2ccc3ccccc3c2)C(=O)N[C@@H](CC(C)C)C(=O)NC2CC2c2ccccc2)c1 (stereo partly drawn)
IC50 (APC; ligand displacement, FP): 24 µM

[H]/N=C(\N/C(=N/[H])Nc1ccc(Cl)cc1)NC(C)C
Kd (Palmitoyl-protein thioesterase 1; binding, MST): 0.808 µM

CCCCCCCC/C=C\CCCCCCCC(=O)O
Kd (Myoglobin (MB, Homo sapiens, UniProt P02144); binding, absorbance): 0.24 µM

CN(C)c1ncnc2c1ncn2[C@@H]1O[C@H](CO)[C@@H](O)[C@H]1O
EC50 (Adenosine receptor A3 (ADORA3, Homo sapiens, UniProt P0DMS8, L264A); G protein activation, agonist): 4 µM

Nc1nnc(-c2ccccc2O)cc1N1CCN(Cc2ccc(OCCOCCNc3cccc4c3C(=O)N(C3CCC(=O)NC3=O)C4=O)c(F)c2)CC1 (stereo not drawn)
DC50 (SWI/SNF-related matrix-associated actin-dependent regulator of chromatin subfamily A member 2 (SMARCA2, Homo sapiens, UniProt P51531); protein level, degrader, western blot): 0.064 µM

CSc1ncc(Br)c(C(=O)N[C@@H](CCC(=O)O)C(=O)N[C@@H](Cc2ccc3ccccc3c2)C(=O)N[C@@H](CC(C)C)C(=O)N[C@@H]2C[C@H]2c2ccccc2)n1
Kd (APC; binding, SPR): 0.23 µM

Cc1cc(C(C)(C)C)c(O)c(C)c1CC1=NCCN1
EC50 (HTR1E; G protein activation, agonist, BRET): 0.516 µM

CC1=NN(/C(=N/c2nnc(C)s2)Nc2ccc(C)c(C)c2)C(c2ccsc2)S1 (stereo not drawn)
EC50 (AVPR2; cAMP, positive allosteric modulator): > 50 µM

Cc1ccc(Sc2ccccc2N2CCNCC2)c(C)c1
EC50 (HTR1E; G protein activation, agonist, BRET): 1.96 µM

N=C(N)NCCC[C@H](NC(=O)[C@@H](NC(=O)[C@H](Cc1cscn1)NC(=O)CCc1ccccc1)C1CCCCC1)C(=O)c1nc2ccccc2s1
Ki (Transmembrane protease serine 6 (Homo sapiens, UniProt Q8IU80); cell-free assay): ~0.005 µM
